Results on 18 compounds are retold here after ChEMBL document CHEMBL1933024, “In vitro antibacterial activity of sphaeropsidins and chemical derivatives toward Xanthomonas oryzae pv. oryzae, the causal agent of rice bacterial blight” (2011).

Common to all, as to assay type: functional
Assay [1] relates to Xanthomonas oryzae pv. oryzae. In words: Antibacterial activity against Xanthomonas oryzae pv. oryzae XKK.12 assessed as growth inhibition at 1.3 X 10^-3 M measured after 1 to 2 days. Summed up: (§1)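 Agar well diffusion. Each pathogen culture was mixed with top agar (PSA, KB or LB; 0.75% w/v agar) at 45 °C, 50 µL culture per 10 mL, and poured over LB plates bearing wells. Compound (25 or 100 µg in 50 µL DMSO) was added to the wells; 50 µL DMSO served as negative control. Plates were incubated at 30 °C for 1–2 days. The inhibition zone was measured in mm, including the 4 mm well. Three repeats, SD.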

The test system of the next assay is Pseudomonas fuscovaginae. The assay is described as follows: Antibacterial activity against Pseudomonas fuscovaginae UPB0736 assessed as growth inhibition at 25 to 100 ug measured after 1 to 2 days. Summed up:
as §1

Assay [2] concerns Xanthomonas oryzae pv. oryzae. In words: Antibacterial activity against Xanthomonas oryzae pv. oryzae XKK.12 assessed as growth inhibition at 5.2 X 10^-3 M measured after 1 to 2 days. In short, it runs like this: as §1
The subject of a further assay is Burkholderia glumae. In words: Antibacterial activity against Burkholderia glumae AU6208 assessed as growth inhibition at 25 to 100 ug measured after 1 to 2 days. Summed up:
as §1

For assay [3], the system named is Xanthomonas oryzae pv. oryzae. The assay is described as follows: Antibacterial activity against Xanthomonas oryzae pv. oryzae XKK.12 assessed as growth inhibition at 1.4 X 10^-3 M measured after 1 to 2 days. In short, it runs like this: as §1
The subject of assay [4] is Xanthomonas oryzae pv. oryzae. The assay is described as follows: Antibacterial activity against Xanthomonas oryzae pv. oryzae XKK.12 assessed as growth inhibition at 5.6 X 10^-3 M measured after 1 to 2 days. In short, it runs like this: as §1
Assay [5] relates to Xanthomonas oryzae pv. oryzae. The assay is described as follows: Antibacterial activity against Xanthomonas oryzae pv. oryzae XKK.12 assessed as growth inhibition at 6 X 10^-3 M measured after 1 to 2 days. Conditions: for zone of inhibition at 6000 µM: read-out: IZ. Summed up: as §1
Assay [6] concerns Xanthomonas oryzae pv. oryzae. The assay is described as follows: Antibacterial activity against Xanthomonas oryzae pv. oryzae XKK.12 assessed as growth inhibition at 1.5 X 10^-3 M measured after 1 to 2 days. Summed up:
as §1

Assay [7] deals with Xanthomonas oryzae pv. oryzae. The assay is described as follows: Bacteriostatic activity against Xanthomonas oryzae pv. oryzae XKK.12 assessed as growth inhibition at 0.5 to 1.5 X 10^-4 M measured after 1 to 2 days.
Assay [8] relates to Xanthomonas oryzae pv. oryzae. In words: Bactericidal activity against Xanthomonas oryzae pv. oryzae XKK.12 assessed as growth inhibition at 0.5 to 1.5 X 10^-4 M measured after 6 to 24 hrs.
Assay [9] concerns Xanthomonas oryzae pv. oryzae. The assay is described as follows: Antibacterial activity against Xanthomonas oryzae pv. oryzae XKK.12 assessed as growth inhibition at 5.2 X 10^-3 measured after 1 to 2 days relative to ampicillin.
Assay [10] deals with Xanthomonas oryzae pv. oryzae. The assay is described as follows: Antibacterial activity against Xanthomonas oryzae pv. oryzae XKK.12 assessed as growth inhibition at 5.7 X 10^-3 M measured after 1 to 2 days. Conditions: read-out: IZ. In short, it runs like this:
as §1

Assay [11] deals with Xanthomonas oryzae pv. oryzae. In words: Antibacterial activity against Xanthomonas oryzae pv. oryzae XKK.12 assessed as growth inhibition at 0.5 X 10^-3 M measured after 1 to 2 days. In short, it runs like this:
as §1

The test system of assay [12] is Xanthomonas oryzae pv. oryzae. The assay is described as follows: Antibacterial activity against Xanthomonas oryzae pv. oryzae XKK.12 assessed as growth inhibition at 2 X 10^-3 measured after 1 to 2 days relative to ampicillin.
For assay [13], the system named is Xanthomonas oryzae pv. oryzae. The assay is described as follows: Antibacterial activity against Xanthomonas oryzae pv. oryzae XKK.12 assessed as growth inhibition at 2 X 10^-3 M measured after 1 to 2 days. Conditions: read-out: IZ. Summed up: as §1
The subject of assay [14] is Xanthomonas oryzae pv. oryzae. In words: Bactericidal activity against Xanthomonas oryzae pv. oryzae XKK.12 assessed as decrease in survival rate at 0.5 to 1.5 X 10^-4 M measured after 6 to 24 hrs.
The subject of assay [15] is Xanthomonas oryzae pv. oryzae. The assay is described as follows: Antibacterial activity against Xanthomonas oryzae pv. oryzae XKK.12 assessed as growth inhibition at 25 to 100 ug measured after 1 to 2 days. In short, it runs like this:
as §1

Assay [16] relates to Xanthomonas oryzae pv. oryzae. In words: Antibacterial activity against Xanthomonas oryzae pv. oryzae XKK.12 assessed as growth inhibition at 6 X 10^-3 measured after 1 to 2 days relative to ampicillin.
Assay [17] deals with Xanthomonas oryzae pv. oryzae. The assay is described as follows: Antibacterial activity against Xanthomonas oryzae pv. oryzae XKK.12 assessed as growth inhibition at 1.0 X 10^-3 M measured after 1 to 2 days. In short, it runs like this:
as §1

In assay [18] the test system is Xanthomonas oryzae pv. oryzae. In words: Antibacterial activity against Xanthomonas oryzae pv. oryzae XKK.12 assessed as growth inhibition at 4 X 10^-3 M measured after 1 to 2 days. In short, it runs like this:
as §1

Active and inactive are the calls of the source. The rule behind the calls is not given here.

As to `CC[C@]1(C)C=C2[C@@H](OC(C)=O)[C@@]3(O)OC(=O)[C@@]4(CCCC(C)(C)[C@H]34)[C@@]2(O)CC1`, the “inhibition zone (IZ)” value in assay [1] and in assay [2] was “inactive” throughout. Further, the result in the assay with Pseudomonas fuscovaginae and with Burkholderia glumae was inactive.
As to `C=C[C@@]1(C)CC[C@@]2(O)C(=C1C)C(=O)C(=O)[C@H]1C(C)(C)CCC[C@@]12C(=O)OC`, the outcome with Pseudomonas fuscovaginae and in the assay on Burkholderia glumae was inactive. For the same compound, the “inhibition zone (IZ)” value in [3] and in [4] was “inactive” each time.
As to `C=C[C@@]1(C)CC[C@]2(O)[C@@]3(C(=O)OC)CCCC(C)(C)[C@@H]3C(=O)C(=O)[C@@]23C[C@@H]13`, the “inhibition zone (IZ)” value in assay [1] and in [2] was “inactive” throughout. The outcome with Pseudomonas fuscovaginae and in the assay with Burkholderia glumae was inactive.
As to `C=C[C@]1(C)C=C2[C@@H](O)C[C@H]3C(C)(C)CCC[C@]3(C(=O)O)[C@@]2(O)CC1`, the result in the assay on Pseudomonas fuscovaginae and in the assay on Burkholderia glumae was inactive. Besides, the “inhibition zone (IZ)” value in assay [5] and in [6] was “inactive” in each case.
On to `CC[C@]1(C)C=C2[C@@H](O)[C@@]3(O)OC(=O)[C@@]4(CCCC(C)(C)[C@H]34)[C@@]2(O)CC1`, for which the outcome (in the assay on Pseudomonas fuscovaginae; in [7]; with Burkholderia glumae) was inactive. Also, in [5], the zone of inhibition at 6000 µM came out at 8.9 mm. In [6], the “inhibition zone (IZ)” value was “inactive”.
For the compound `C=C[C@]1(C)C=C2C3(CO3)C(=O)[C@H]3C(C)(C)CCC[C@]3(C(=O)OC)[C@@]2(OC)CC1` (some centres undefined), the “inhibition zone (IZ)” value in [1] and in assay [2] was “inactive” each time. Moreover, the outcome in the assay on Pseudomonas fuscovaginae and with Burkholderia glumae was inactive.
Consider `C=C[C@]1(C)C=C2C3(CO3)C(=O)[C@H]3C(C)(C)CCC[C@]3(C(=O)OC)[C@@]2(O)CC1` (some centres undefined), for which the “inhibition zone (IZ)” value in [1] and in assay [2] was “inactive” each time. Further, the result with Pseudomonas fuscovaginae and in the assay on Burkholderia glumae was inactive.
For `C=C[C@]1(C)C=C(C=O)[C@@]2(CC1)OC(=O)[C@H]1C(C)(C)CCC[C@@]12C(=O)O`, the result with Pseudomonas fuscovaginae and with Burkholderia glumae was inactive. Also, the “inhibition zone (IZ)” value in assay [5] and in [6] was “inactive” throughout.
Take `C=C[C@]1(C)C=C2C(=O)[C@@]3(OC(C)=O)OC(=O)[C@@]4(CCCC(C)(C)[C@H]34)[C@@]2(O)CC1`: the result in assay [8] and in assay [7] was Active. Also, in assay [1] (read-out: IZ), the zone of inhibition at 1300 µM is 15.8 mm. In addition, the outcome in the assay with Pseudomonas fuscovaginae and in the assay on Burkholderia glumae was inactive. Moreover, the “inhibition (INH)” value in assay [9] is listed as 39.8%. Moreover, the zone of inhibition at 5200 µM in [2] (read-out: IZ) came out at 20.7 mm.
Consider `C=C[C@]1(C)C=C2[C@@H](O)C(=O)[C@H]3C(C)(C)CCC[C@]3(C(=O)OC)[C@@]2(O)CC1`, for which the outcome in the assay on Pseudomonas fuscovaginae and with Burkholderia glumae was inactive. Moreover, the “inhibition zone (IZ)” value in assay [3] and in assay [4] was “inactive” in each case.
Turning to `CC1(C)S[C@@H]2[C@H](NC(=O)[C@H](N)c3ccccc3)C(=O)N2[C@H]1C(=O)O` [AMPICILLIN], in assay [10], the zone of inhibition at 5700 µM was found to be 52 mm.
`C=C[C@@]1(C)CCC2=C(C(=O)[C@@]3(OC(C)=O)OC(=O)[C@@]24CCCC(C)(C)[C@H]34)C1OC(C)=O` (some centres undefined): the outcome in the assay on Pseudomonas fuscovaginae and in the assay with Burkholderia glumae was inactive. The outcome in assay [7] was Active. The “inhibition zone (IZ)” value in [11] was “inactive”. In addition, in assay [12], the “inhibition (INH)” value is on record as 29.4%. In [13], the zone of inhibition at 2000 µM worked out at 15.3 mm.
For the compound `C=C[C@]1(C)C=C2[C@@H](O)[C@@]3(O)OC(=O)[C@@]4(CCCC(C)(C)[C@H]34)[C@@]2(O)CC1`, the result in the assay on Pseudomonas fuscovaginae and in the assay on Burkholderia glumae was inactive. In addition, the “inhibition zone (IZ)” value in assay [5] and in assay [6] was “inactive” in each case.
For the compound `C=C[C@]1(C)C=C2C(=O)C[C@H]3C(C)(C)CCC[C@]3(C(=O)OC)[C@@]2(O)CC1`, the outcome with Pseudomonas fuscovaginae and in the assay on Burkholderia glumae was inactive. Further, the “inhibition zone (IZ)” value in [5] and in assay [6] was “inactive” each time.
`C=C[C@]1(C)C=C2C(=O)[C@@]3(O)OC(=O)[C@@]4(CCCC(C)(C)[C@H]34)[C@@]2(O)CC1` [SPHAEROPSIDIN A]: the result in assay [8], in [14] and in [15] was Active. Besides, the zone of inhibition at 6000 µM in assay [5] is 25.5 mm. For the same compound, the zone of inhibition at 1500 µM in assay [6] (read-out: IZ) was 18.3 mm. Further, in assay [16], the “growth inhibition (GI)” value was determined as 49%.
With `C=C[C@]1(C)C=C2[C@@H](OC(C)=O)[C@@]3(O)OC(=O)[C@@]4(CCCC(C)(C)[C@H]34)[C@@]2(O)CC1`, the outcome with Pseudomonas fuscovaginae and in the assay with Burkholderia glumae was inactive. In addition, the “inhibition zone (IZ)” value in assay [17] and in assay [18] was “inactive” in each case.
As to `C=C[C@]1(C)C=C2C(=O)C[C@H]3C(C)(C)CCC[C@]3(C(=O)O)[C@@]2(O)CC1`, the result in the assay on Pseudomonas fuscovaginae and with Burkholderia glumae was inactive. Besides, the “inhibition zone (IZ)” value in [5] and in assay [6] was “inactive” throughout.
For `CC[C@]1(C)C=C2C(=O)[C@@]3(O)OC(=O)[C@@]4(CCCC(C)(C)[C@H]34)[C@@]2(O)CC1`, the result in the assay on Pseudomonas fuscovaginae and in the assay on Burkholderia glumae was inactive. Also, the zone of inhibition at 6000 µM in assay [5] amounted to 11.6 mm. Further, in [7], the outcome was Active. Further, the “inhibition zone (IZ)” value in assay [6] is “inactive”. In addition, in assay [16], the “growth inhibition (GI)” value is 22.3%.
